One block for each compound: values may come before it.
Tests used:
Assay type in all cases: functional, cell-based
[1] = biological target: T1, ATP-dependent translocase ABCB1 (Homo sapiens, UniProt P08183); experiment: TP_TRANSPORTER: increase in Vinblastine intracellular accumulation of 6',7'-Dihydroxybergamottin at a concentration of 20uM in LLC-GA5-COL150 cells; conditions: pig, llc-ga5-col150, 20 µM
Procedure, shortened: (§1)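 LLC-GA5-COL150 (LLC-PK1 transfected with human MDR1; grown with 150 ng ml⁻¹ colchicine, withdrawn 6 h before assay) and parental LLC-PK1 seeded in four-well dishes and grown 3 days. Cells were incubated 90 min with 20 nM [³H]vinblastine ± inhibitor in HEPES buffer, pH 7.4, 37°C, then washed in ice-cold buffer. Read-out was cell/medium ratio per mg protein (Lowry) by scintillation. Uptake potentiation ratio = % of control in transfectant / % of control in LLC-PK1 × 100; mean ± s.e.m., n=3.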

[2] = biological target: T1, ATP-dependent translocase ABCB1; experiment: TP_TRANSPORTER: increase in saquinavir intracellular accumulation of 6',7'-Dihydroxybergamottin at a concentration of 20uM in LLC-GA5-COL150 cells; conditions: pig, llc-ga5-col150, 20 µM
Procedure, shortened: (§2)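 LLC-GA5-COL150 (human MDR1-transfected LLC-PK1; colchicine withdrawn 6 h before assay) and LLC-PK1 control cells were grown 3 days in four-well dishes. Uptake of 5 µM [¹⁴C]saquinavir ± inhibitor ran 90 min in pH 7.4 HEPES buffer at 37°C and was stopped with ice-cold washes. Cell/medium ratio was normalised to Lowry protein. Potentiation ratio = % of control (MDR1 cells) / % of control (LLC-PK1) × 100; mean ± s.e.m. of three experiments.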

[3] = biological target: T1, ATP-dependent translocase ABCB1; experiment: TP_TRANSPORTER: increase in Vinblastine intracellular accumulation in the presence of Bergamottin at 20uM in LLC-GA5-COL150 cells; conditions: pig, llc-ga5-col150, 20 µM; procedure, shortened: as §1
[4] = biological target: T1, ATP-dependent translocase ABCB1; experiment: TP_TRANSPORTER: increase in Vinblastine intracellular accumulation in the presence of MK-571 at 50uM in LLC-GA5-COL150 cells; conditions: pig, llc-ga5-col150, 50 µM; procedure, shortened: as §1
[5] = biological target: T1, ATP-dependent translocase ABCB1; experiment: TP_TRANSPORTER: increase in Vinblastine intracellular accumulation of Nobiletin at a concentration of 20uM in LLC-GA5-COL150 cells; conditions: pig, llc-ga5-col150, 20 µM; procedure, shortened: as §1
[6] = biological target: T1, ATP-dependent translocase ABCB1; experiment: TP_TRANSPORTER: increase in saquinavir intracellular accumulation in the presence of Nobiletin at 20uM in LLC-GA5-COL150 cells; conditions: pig, llc-ga5-col150, 20 µM; procedure, shortened: as §2
[7] = biological target: T1, ATP-dependent translocase ABCB1; experiment: TP_TRANSPORTER: increase in saquinavir intracellular accumulation in the presence of Probenecid at 5mM in LLC-GA5-COL150 cells; conditions: pig, llc-ga5-col150, 5000 µM; procedure, shortened: as §2
[8] = biological target: T1, ATP-dependent translocase ABCB1; experiment: TP_TRANSPORTER: increase in Vinblastine intracellular accumulation in the presence of Probenecid at 5mM in LLC-GA5-COL150 cells; conditions: pig, llc-ga5-col150, 5000 µM; procedure, shortened: as §1
[9] = biological target: T1, ATP-dependent translocase ABCB1; experiment: TP_TRANSPORTER: increase in saquinavir intracellular accumulation in the presence of Sulfinpyrazone at 5mM in LLC-GA5-COL150 cells; conditions: pig, llc-ga5-col150, 5000 µM; procedure, shortened: as §2
[10] = biological target: T1, ATP-dependent translocase ABCB1; experiment: TP_TRANSPORTER: increase in Vinblastine intracellular accumulation in the presence of Sulfinpyrazone at 5mM in LLC-GA5-COL150 cells; conditions: pig, llc-ga5-col150, 5000 µM; procedure, shortened: as §1
[11] = biological target: T1, ATP-dependent translocase ABCB1; experiment: TP_TRANSPORTER: increase in Vinblastine intracellular accumulation of Tangeretin at a concentration of 20uM in LLC-GA5-COL150 cells; conditions: pig, llc-ga5-col150, 20 µM; procedure, shortened: as §1
[12] = biological target: T1, ATP-dependent translocase ABCB1; experiment: TP_TRANSPORTER: increase in saquinavir intracellular accumulation of Tangeretin at a concentration of 20uM in LLC-GA5-COL150 cells; conditions: pig, llc-ga5-col150, 20 µM; procedure, shortened: as §2

T1 sequence (P08183 whole entry): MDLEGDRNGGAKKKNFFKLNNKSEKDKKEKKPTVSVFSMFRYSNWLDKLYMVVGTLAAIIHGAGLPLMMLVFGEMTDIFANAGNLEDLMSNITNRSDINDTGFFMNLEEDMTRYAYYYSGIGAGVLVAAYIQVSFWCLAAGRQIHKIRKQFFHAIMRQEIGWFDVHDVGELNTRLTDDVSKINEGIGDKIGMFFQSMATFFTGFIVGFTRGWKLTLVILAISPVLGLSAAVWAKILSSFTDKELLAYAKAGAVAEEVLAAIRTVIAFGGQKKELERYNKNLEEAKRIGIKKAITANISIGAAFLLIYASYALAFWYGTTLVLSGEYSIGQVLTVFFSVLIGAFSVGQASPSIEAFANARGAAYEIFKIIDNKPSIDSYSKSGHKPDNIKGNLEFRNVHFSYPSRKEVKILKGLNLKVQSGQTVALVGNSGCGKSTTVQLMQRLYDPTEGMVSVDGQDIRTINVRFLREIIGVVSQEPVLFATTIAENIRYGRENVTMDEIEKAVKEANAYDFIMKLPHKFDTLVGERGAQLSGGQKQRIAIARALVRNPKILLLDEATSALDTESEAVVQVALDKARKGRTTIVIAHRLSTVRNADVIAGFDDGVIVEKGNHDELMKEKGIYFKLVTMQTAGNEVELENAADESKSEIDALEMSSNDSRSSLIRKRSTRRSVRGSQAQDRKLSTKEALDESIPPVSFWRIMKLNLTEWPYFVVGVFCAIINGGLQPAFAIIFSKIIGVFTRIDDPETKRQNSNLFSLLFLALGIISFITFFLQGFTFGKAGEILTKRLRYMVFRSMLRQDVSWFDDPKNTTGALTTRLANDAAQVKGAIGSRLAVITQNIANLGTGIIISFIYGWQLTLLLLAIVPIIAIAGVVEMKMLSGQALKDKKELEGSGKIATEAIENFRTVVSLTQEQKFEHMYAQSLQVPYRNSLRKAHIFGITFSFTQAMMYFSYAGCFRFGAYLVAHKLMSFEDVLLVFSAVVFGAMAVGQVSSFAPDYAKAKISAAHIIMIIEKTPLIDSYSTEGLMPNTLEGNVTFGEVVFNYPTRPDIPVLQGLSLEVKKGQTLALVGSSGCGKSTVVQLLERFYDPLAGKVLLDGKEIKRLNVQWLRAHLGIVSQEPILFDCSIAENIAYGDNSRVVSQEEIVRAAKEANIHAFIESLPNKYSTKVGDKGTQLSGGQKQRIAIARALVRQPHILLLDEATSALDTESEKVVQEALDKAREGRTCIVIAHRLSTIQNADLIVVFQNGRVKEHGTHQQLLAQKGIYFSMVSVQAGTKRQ

Activity [7]: is not an inhibitor [-]
Activity [8]: is not an inhibitor [-]
Structure (SMILES): CCCN(CCC)S(=O)(=O)c1ccc(C(=O)O)cc1 [PROBENECID]

Activity [9]: is not an inhibitor [-]
Activity [10]: is not an inhibitor [-]
Structure (SMILES): O=C1C(CC[S+]([O-])c2ccccc2)C(=O)N(c2ccccc2)N1c1ccccc1 (configuration not stated) [SULFINPYRAZONE]

Activity [11]: inhibitor [+]
Activity [12]: inhibitor [+]
Structure (SMILES): COc1ccc(-c2cc(=O)c3c(OC)c(OC)c(OC)c(OC)c3o2)cc1 [TANGERETIN]

The next lines start with the compound.

Structure (SMILES): C/C(=C\COc1c2ccoc2cc2oc(=O)ccc12)CC[C@@H](O)C(C)(C)O
Activity [1]: inhibitor [+]
Activity [2]: inhibitor [+]

Structure (SMILES): CC(C)=CCC/C(C)=C/COc1c2ccoc2cc2oc(=O)ccc12 [BERGAMOTTIN]
Activity [3]: is not an inhibitor [-]

Structure (SMILES): CN(C)C(=O)CCSC(SCCC(=O)O)c1cccc(/C=C/c2ccc3ccc(Cl)cc3n2)c1 (configuration not stated) [MK-571]
Activity [4]: is not an inhibitor [-]

Structure (SMILES): COc1ccc(-c2cc(=O)c3c(OC)c(OC)c(OC)c(OC)c3o2)cc1OC [NOBILETIN]
Activity [5]: inhibitor [+]
Activity [6]: is not an inhibitor [-]
